Activity and EC50 data for 5 compounds are collected here from ChEMBL document CHEMBL3826928, “Incorporation of Phosphonate into Benzonaphthyridine Toll-like Receptor 7 Agonists for Adsorption to Aluminum Hydroxide” (J Med Chem, 2016).

Molecules are shown by their SMILES.

The target of the first series is T1, Toll-like receptor 8 (Homo sapiens) (UniProt Q9NR97).
T1 sequence (whole entry): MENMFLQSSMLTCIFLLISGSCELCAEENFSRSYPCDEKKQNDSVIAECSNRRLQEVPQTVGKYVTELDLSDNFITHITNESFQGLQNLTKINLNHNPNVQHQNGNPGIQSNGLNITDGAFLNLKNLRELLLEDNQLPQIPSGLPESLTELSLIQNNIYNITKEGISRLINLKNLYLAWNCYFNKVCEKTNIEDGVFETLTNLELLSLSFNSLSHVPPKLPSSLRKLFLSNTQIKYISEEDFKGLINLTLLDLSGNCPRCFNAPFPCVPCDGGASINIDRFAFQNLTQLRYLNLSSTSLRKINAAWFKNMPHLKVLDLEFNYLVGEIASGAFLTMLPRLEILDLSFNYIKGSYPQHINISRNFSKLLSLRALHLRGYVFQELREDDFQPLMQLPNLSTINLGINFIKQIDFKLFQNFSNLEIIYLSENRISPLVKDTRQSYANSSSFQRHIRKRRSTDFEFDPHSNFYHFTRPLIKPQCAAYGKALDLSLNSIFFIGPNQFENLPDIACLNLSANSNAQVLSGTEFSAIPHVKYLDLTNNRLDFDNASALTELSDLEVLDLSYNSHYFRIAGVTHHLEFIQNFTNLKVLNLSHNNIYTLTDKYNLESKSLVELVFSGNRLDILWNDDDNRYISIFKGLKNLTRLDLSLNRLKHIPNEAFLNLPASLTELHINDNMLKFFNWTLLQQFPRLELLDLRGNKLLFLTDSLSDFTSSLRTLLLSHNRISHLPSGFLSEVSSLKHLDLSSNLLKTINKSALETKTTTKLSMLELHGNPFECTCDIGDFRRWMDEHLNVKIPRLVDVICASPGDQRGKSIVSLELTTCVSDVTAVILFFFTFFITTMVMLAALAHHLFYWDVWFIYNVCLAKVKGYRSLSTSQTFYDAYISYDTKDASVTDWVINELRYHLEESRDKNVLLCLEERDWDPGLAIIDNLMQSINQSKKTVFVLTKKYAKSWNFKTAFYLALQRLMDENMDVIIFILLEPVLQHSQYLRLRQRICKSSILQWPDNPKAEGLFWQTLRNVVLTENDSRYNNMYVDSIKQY
The experiment in a line: Agonist activity at human TLR8 expressed in HEK293 cells up to 30 uM incubated for 6 hrs by luciferase reporter gene assay relative to resiquimod. Format: cell-based.
Settings: not given
For `Cc1ccc2c(c1)nc(N)c1ncc(CCc3ccc(OCCOCCOCCC(F)(F)P(=O)(O)O)cc3C)cc12`, the Activity is < 5%.

In the case of `Cc1cc(OCCOCCOCCC(F)(F)P(=O)(O)O)ccc1CCc1cnc2c(N)nc3cc(CCC(=O)O)ccc3c2c1`, the Activity is < 5%.

On to `Cc1ccc2c(c1)nc(N)c1ncc(CCc3ccc(OCCCP(=O)(O)O)cc3C)cc12`, for which the Activity was < 5%.

Regarding `Cc1cc(OCCCC(F)(F)P(=O)(O)O)ccc1CCc1cnc2c(N)nc3cc(CCC(=O)O)ccc3c2c1`, the Activity was < 5%.

`Cc1cc(OCCOCCOCCP(=O)(O)O)ccc1CCc1cnc2c(N)nc3cc(CCC(=O)O)ccc3c2c1`: the Activity is < 5%.

For the next series, the target named is T2, Toll-like receptor 7 (Homo sapiens, UniProt Q9NYK1).
T2 sequence (Q9NYK1 whole entry): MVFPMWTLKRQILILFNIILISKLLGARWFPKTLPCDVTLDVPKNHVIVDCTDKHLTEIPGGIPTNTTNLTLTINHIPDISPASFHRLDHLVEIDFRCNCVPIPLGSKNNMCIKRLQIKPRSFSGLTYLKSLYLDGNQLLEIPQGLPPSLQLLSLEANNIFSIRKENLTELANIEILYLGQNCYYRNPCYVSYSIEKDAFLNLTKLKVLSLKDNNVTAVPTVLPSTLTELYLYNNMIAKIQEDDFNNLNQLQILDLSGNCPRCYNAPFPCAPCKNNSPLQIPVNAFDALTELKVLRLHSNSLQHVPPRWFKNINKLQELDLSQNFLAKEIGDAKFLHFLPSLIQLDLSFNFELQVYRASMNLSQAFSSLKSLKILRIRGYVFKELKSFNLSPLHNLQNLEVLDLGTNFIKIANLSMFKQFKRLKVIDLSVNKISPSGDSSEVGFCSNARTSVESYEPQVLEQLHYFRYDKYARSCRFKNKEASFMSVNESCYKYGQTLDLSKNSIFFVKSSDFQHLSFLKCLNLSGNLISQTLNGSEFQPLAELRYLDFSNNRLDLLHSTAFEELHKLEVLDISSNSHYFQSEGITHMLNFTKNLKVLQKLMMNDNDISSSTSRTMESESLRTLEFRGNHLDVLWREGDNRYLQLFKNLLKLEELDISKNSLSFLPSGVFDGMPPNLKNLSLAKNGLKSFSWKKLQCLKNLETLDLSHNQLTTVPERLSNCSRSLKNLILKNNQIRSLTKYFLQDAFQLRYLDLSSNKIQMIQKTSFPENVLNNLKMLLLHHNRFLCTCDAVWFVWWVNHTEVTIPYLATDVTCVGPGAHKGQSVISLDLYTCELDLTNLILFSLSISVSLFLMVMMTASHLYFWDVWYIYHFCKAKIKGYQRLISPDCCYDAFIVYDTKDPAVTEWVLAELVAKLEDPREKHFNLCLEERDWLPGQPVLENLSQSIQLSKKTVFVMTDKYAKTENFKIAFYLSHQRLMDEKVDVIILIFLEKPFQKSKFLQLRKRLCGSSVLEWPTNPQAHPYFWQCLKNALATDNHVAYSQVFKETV
The experiment in a line: Agonist activity at human TLR7 expressed in HEK293 cells incubated for 6 hrs by luciferase reporter gene assay. Format: cell-based.
Settings: not given
The essentials: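 HEK293 stably carrying NF-κB-firefly luciferase reporter plus human TLR7 (best resiquimod-responding clone), maintained under puromycin/blasticidin. 25 000 cells per well in DMEM with 3% FCS.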
By EC50 is commonly meant the concentration giving half of the maximal effect. For `Cc1ccc2c(c1)nc(N)c1ncc(CCc3ccc(OCCOCCOCCC(F)(F)P(=O)(O)O)cc3C)cc12`, the response was half-maximal at 1200 nM (EC50).

For the compound `Cc1cc(OCCOCCOCCC(F)(F)P(=O)(O)O)ccc1CCc1cnc2c(N)nc3cc(CCC(=O)O)ccc3c2c1`, the response was half-maximal at 39 nM (EC50).

As for `Cc1ccc2c(c1)nc(N)c1ncc(CCc3ccc(OCCCP(=O)(O)O)cc3C)cc12`, the midpoint of the response, the EC50, lay at 230 nM.

On to `Cc1cc(OCCCC(F)(F)P(=O)(O)O)ccc1CCc1cnc2c(N)nc3cc(CCC(=O)O)ccc3c2c1`, for which the EC50 was 240 nM.

`Cc1cc(OCCOCCOCCP(=O)(O)O)ccc1CCc1cnc2c(N)nc3cc(CCC(=O)O)ccc3c2c1` showed an EC50 of 350 nM.

Test system in a further series: not listed separately
The experiment in a line: Adsorption on alum in pH 6.5 histidine buffer assessed as compound adsorbed at 1 mg/ml incubated for 1 hr by LC-MS analysis relative to control. The class given is physicochemical. The following applies: pH 6.5, 1 h. Summed up: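 Compound dissolved in endotoxin-free water, then combined with Alhydrogel alum suspension and 100 mM histidine pH 6.5 stock; final 1 mg/mL compound, 3 mg/mL alum in 10 mM histidine, gently agitated 1 h at room temperature. Aliquot centrifuged 13 000 rpm 10 min; supernatant analysed by LCMS against nonadsorbed reference to give unbound fraction, bound fraction derived indirectly.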
For `Cc1ccc2c(c1)nc(N)c1ncc(CCc3ccc(OCCOCCOCCC(F)(F)P(=O)(O)O)cc3C)cc12`, the Activity worked out at 98%.

Regarding `Cc1cc(OCCOCCOCCC(F)(F)P(=O)(O)O)ccc1CCc1cnc2c(N)nc3cc(CCC(=O)O)ccc3c2c1`, the Activity is 97%.

As for `Cc1ccc2c(c1)nc(N)c1ncc(CCc3ccc(OCCCP(=O)(O)O)cc3C)cc12`, the Activity result was “ND(Insoluble)”.

With `Cc1cc(OCCCC(F)(F)P(=O)(O)O)ccc1CCc1cnc2c(N)nc3cc(CCC(=O)O)ccc3c2c1`, the Activity is listed as 95%.

For `Cc1cc(OCCOCCOCCP(=O)(O)O)ccc1CCc1cnc2c(N)nc3cc(CCC(=O)O)ccc3c2c1`, the Activity is on record as 97%.
